Data as given in ChEMBL document CHEMBL1122179, “1-(alkylamino)isochromans: hypotensives with peripheral and central activities” (J Med Chem, 1982).

Tests used:
Rattus norvegicus [1] = assay: Delta BP refers to oral hypotensive activity of compound which is evaluated at 4 hr and 24 hr in restrained, normotensive conscious rats at a dose of 5 mg/kg; -9/-3; format: functional
How it was run: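 Female Sprague-Dawley rats, normotensive, restrained in a towel. Blood pressure was read directly via chronic indwelling aortic cannulas exteriorized at the nape, before and 4 and 24 h after an oral dose suspended in carboxymethylcellulose (10 mL/kg). Values from two animals were averaged at each time; a mean change of at least 5 mmHg was taken as significant (p < 0.05).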

Rattus norvegicus [2] = assay: Pressor effects of intravenous norepinephrine (0.1 ug/kg) was measured in anesthetized rats at 0 min.; format: functional
How it was run: (§1)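 Female Sprague-Dawley rats (200–300 g), anesthetized iv with α-chloralose (40 mg/kg), urethane (40 mg/kg) and pentobarbital (15 mg/kg). Carotid artery catheter for blood pressure and heart rate, jugular vein for drugs. Test agent given at 1.0 mg/kg iv in 0.1 M citric acid (1 mg/mL). Pressor responses to iv norepinephrine 0.1 μg/kg, phenylephrine 2.5 μg/kg and angiotensin I 0.1 μg/kg were taken before and 15, 30, 45 and 60 min after dosing. Mean ± SEM.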

Rattus norvegicus [3] = assay: Heart rate of compound was measured in anesthetized rats at 60 min.; format: functional; how it was run: as §1
[4] = molecular target: T1, Adrenergic receptor alpha-1 (Rattus norvegicus, UniProt P15823+P23944+P43140); assay: Compound was tested for the inhibition of [3H]prazosin binding alpha-1-adrenergic receptor of crude rat brain membrane.
T1 sequence (P15823 whole entry): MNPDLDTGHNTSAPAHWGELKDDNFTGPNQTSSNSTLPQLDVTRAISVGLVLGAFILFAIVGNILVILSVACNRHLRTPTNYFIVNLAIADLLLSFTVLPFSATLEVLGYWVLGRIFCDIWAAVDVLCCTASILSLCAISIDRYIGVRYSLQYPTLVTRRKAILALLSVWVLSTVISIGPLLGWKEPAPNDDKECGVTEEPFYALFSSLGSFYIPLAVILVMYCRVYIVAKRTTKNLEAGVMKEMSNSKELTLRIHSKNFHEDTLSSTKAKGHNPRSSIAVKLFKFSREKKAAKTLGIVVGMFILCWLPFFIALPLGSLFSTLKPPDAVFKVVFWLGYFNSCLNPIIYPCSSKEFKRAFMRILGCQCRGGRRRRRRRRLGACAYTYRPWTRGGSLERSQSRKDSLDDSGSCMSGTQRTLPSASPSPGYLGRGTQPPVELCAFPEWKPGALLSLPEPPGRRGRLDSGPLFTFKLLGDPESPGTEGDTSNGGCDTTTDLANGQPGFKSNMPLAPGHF
T1 sequence (P23944 whole entry): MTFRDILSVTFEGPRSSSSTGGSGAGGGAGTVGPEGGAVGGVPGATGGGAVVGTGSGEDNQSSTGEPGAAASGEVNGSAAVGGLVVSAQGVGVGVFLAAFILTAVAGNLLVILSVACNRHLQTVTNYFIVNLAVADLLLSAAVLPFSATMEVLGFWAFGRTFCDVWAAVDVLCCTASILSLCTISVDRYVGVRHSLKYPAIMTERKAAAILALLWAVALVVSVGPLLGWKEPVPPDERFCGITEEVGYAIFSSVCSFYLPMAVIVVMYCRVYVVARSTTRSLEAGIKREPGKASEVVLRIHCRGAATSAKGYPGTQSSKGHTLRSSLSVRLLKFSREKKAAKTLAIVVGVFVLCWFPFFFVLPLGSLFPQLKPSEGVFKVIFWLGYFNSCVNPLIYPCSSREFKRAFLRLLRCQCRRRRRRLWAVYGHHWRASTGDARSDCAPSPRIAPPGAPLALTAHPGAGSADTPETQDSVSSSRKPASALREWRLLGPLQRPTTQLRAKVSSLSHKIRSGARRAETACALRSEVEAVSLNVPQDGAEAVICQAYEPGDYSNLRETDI
T1 sequence (P43140 whole entry): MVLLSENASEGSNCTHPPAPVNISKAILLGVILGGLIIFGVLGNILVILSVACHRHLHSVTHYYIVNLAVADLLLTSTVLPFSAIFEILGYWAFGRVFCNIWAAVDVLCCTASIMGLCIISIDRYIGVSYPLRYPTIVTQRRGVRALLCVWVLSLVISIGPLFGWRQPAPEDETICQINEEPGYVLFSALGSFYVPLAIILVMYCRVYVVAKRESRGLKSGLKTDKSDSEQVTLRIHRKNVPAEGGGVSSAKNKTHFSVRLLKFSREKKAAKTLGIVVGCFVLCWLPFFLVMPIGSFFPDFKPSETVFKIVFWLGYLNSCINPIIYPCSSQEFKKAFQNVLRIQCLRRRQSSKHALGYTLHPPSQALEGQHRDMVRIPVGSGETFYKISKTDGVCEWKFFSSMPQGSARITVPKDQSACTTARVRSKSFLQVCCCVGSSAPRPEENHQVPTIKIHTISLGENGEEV

Rattus norvegicus [5] = assay: Mean arterial pressure of compound was measured in anesthetized rats at 0 min.; format: functional, Artery; how it was run: as §1
Rattus norvegicus [6] = assay: Pressor effects of intravenous norepinephrine (0.1 ug/kg) was measured in anesthetized rats at 60 min.; format: functional; how it was run: as §1

Ki [4]: 4 nM
Structure (SMILES): COc1cc2c(cc1OC)C(CCN1CCN(c3ccc(F)cc3)CC1)OCC2 (stereo unspecified)
Delta blood pressure (Rattus norvegicus [1]): -9 mmHg
Pressor response (Rattus norvegicus [2]): 19 mmHg
HR (Rattus norvegicus [3]): 426 beats min-1
MAP (Rattus norvegicus [5]): 105 mmHg
Pressor response (Rattus norvegicus [6]): 7 mmHg
